ChEMBL document CHEMBL3098049, “Concise synthesis and biological evaluation of 2-Aroyl-5-amino benzo[b]thiophene derivatives as a novel class of potent antimitotic agents” (J Med Chem, 2013)
Active and inactive are the calls of the source. No cut-off for these calls is given here.

What was measured:
Jurkat [1] = experiment: Cell cycle arrest in human Jurkat cells assessed as reduction in S phase up to 60 nM after 24 hrs by propidium iodide staining-based flow cytometric analysis relative to control; format: functional
In short: (§1)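 Jurkat cells treated for 24 h, fixed, PI-labelled and analysed by flow cytometry for cell-cycle phase distribution. Mean of three independent experiments.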

HeLa [2] = experiment: Induction of apoptosis in human HeLa cells assessed as caspase-9 cleavage at 10 to 100 nM after 24 to 48 hrs by Western blot analysis; format: functional, cell-based
In short: (§2)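 HeLa cultures treated 24 or 48 h, washed in cold PBS, lysed 30 min at 0 °C, clarified at 15000g. 20 μg protein run on 7.5−15% gradient SDS-PAGE and blotted to PVDF. Primary antibodies 2 h at room temperature, peroxidase secondary 60 min, ECL detection. Membranes stripped and reprobed for β-actin as loading control.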

HeLa [3] = experiment: Induction of mitochondrial ROS generation in human HeLa cells after 24 to 48 hrs by H2-DCFDA staining-based flow cytometric analysis; format: functional, cell-based
In short: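 HeLa cells incubated 24 or 48 h with compound, stained with H₂-DCFDA, and intracellular ROS measured by flow cytometry. Mean of three independent experiments.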

HeLa [4] = experiment: Downregulation of cdc25c protein expression in human HeLa cells at 10 to 100 nM after 24 to 48 hrs by Western blot analysis; format: functional, cell-based; in short: as §2
HeLa [5] = experiment: Cytotoxicity against human HeLa cells assessed as growth inhibition after 48 hrs by coulter counting analysis; format: functional, cell-based
HeLa [6] = experiment: Effect on cyclin B protein expression in human HeLa cells at 10 to 100 nM after 24 to 48 hrs by Western blot analysis; format: functional, cell-based; in short: as §2
HeLa [7] = experiment: Cell cycle arrest in human HeLa cells assessed as reduction in S phase up to 60 nM after 24 hrs by propidium iodide staining-based flow cytometric analysis; format: functional
In short: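 HeLa cells (5 × 10⁵) treated for 24 h. Harvested, fixed in 70% ethanol chilled to 0 °C, then suspended in RNase with 0.1% Triton X-100. DNA stained with PI, analysed by flow cytometry as DNA-content histograms. Mean of three independent experiments.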

L1210 = experiment: Cytotoxicity against mouse L1210 cells assessed as growth inhibition after 48 hrs by coulter counting analysis; format: functional, cell-based; details: L1210, 48 h
In short: (§3)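 Cells suspended at (3−5) × 10⁵ cells/mL and mixed 1:1 with compound dilutions. Incubated 48 h at 37 °C, counted with a Coulter counter. IC₅₀ = concentration inhibiting proliferation by 50%. Mean of at least three independent experiments.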

Jurkat [8] = experiment: Cell cycle arrest in human Jurkat cells assessed as accumulation at G2/M phase after 24 hrs by propidium iodide staining-based flow cytometric analysis; format: functional; in short: as §1
[9] = Selectivity ratio of IC50 for HUVEC to IC50 for mouse FM3A/0 cells; format: ADME, cell-based; details: HUVEC and FM3A/0 cells, read-out: Ratio IC50
HeLa [10] = experiment: Induction of apoptosis in human HeLa cells assessed as PARP cleavage at 10 nM after 24 hrs by Western blot analysis; format: functional, cell-based; in short: as §2
HeLa [11] = experiment: Induction of apoptosis in human HeLa cells at 15 nM after 24 to 48 hrs by annexin-V-FITC/propidium iodide staining-based flow cytometric analysis; format: functional, cell-based
In short: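 HeLa cells treated 24 or 48 h, stained with annexin-V-FITC and PI, analysed by flow cytometry. Excitation 488 nm; emission 525 nm for FITC, 585 nm for PI. Gating separates live, early apoptotic, late apoptotic and necrotic cells. Mean of three independent experiments.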

HeLa [12] = experiment: Induction of DNA damage in human HeLa cells assessed as upregulation of gamma-H2A.X protein expression at 100 nM after 24 hrs by Western blot analysis; format: functional, cell-based; in short: as §2
PBL = experiment: Cytotoxicity against PHA-stimulated human PBL assessed as growth inhibition after 72 hrs by MTT assay; format: cell-based
In short: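 Human PBL from healthy donors were isolated on a density gradient, washed, and held overnight in RPMI-1640 with 10% FBS. For proliferating cultures, nonadherent cells were resuspended at 5 × 10⁵ cells/mL with 2.5 μg/mL PHA; resting PBL received no PHA. Cells were exposed to varying compound concentrations, and viability was read by MTT after 72 h. IC50 is the concentration reducing growth by 50%, as the mean of three independent experiments.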

Jurkat [13] = experiment: Cell cycle arrest in human Jurkat cells assessed as accumulation at G2/M phase at 10 nM after 24 hrs by propidium iodide staining-based flow cytometric analysis; format: functional; in short: as §1
HeLa [14] = experiment: Induction of mitochondrial membrane depolarization in human HeLa cells at 15 to 250 nM by JC-1 staining-based fluorescence assay; format: functional, cell-based; details: TDE = time-dependent effect
In short: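 HeLa cells treated 24 or 48 h, then stained with JC-1. Cells with depolarised mitochondria quantified by flow cytometry. Mean of three independent experiments.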

Mus musculus = experiment: Toxicity in Balb/c-nu mouse xenografted with human MNNG-HOS cells assessed as change in body weight at 50 mg/kg, ip administered once every 3 days for 9 days measured after day 18; format: organism-based; parameters: dose 50 mg/kg, route intraperitoneal; details: in vivo
In short: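 MNNG/HOS osteosarcoma cells grown to exponential phase, suspended in FBS-free MEM (10⁷ cells/mL), 0.1 mL injected into back hypodermis of nude mice. At ~100 mm³, 12 mice randomised to three groups (vehicle, CA-4P in isotonic saline, test in 5% DMSO/olive oil). 50 mg/kg ip at 0.01 mL/g on days 0, 3, 6, 9. Tumour volume and body weight tracked; tumours excised and weighed day 18; […].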

[15] = target: Cyclin-dependent kinase 1 (Homo sapiens) (UniProt P06493); experiment: Decrease of cdc2 protein phosphorylation at Tyr15 in human HeLa cells at 10 to 100 nM after 24 to 48 hrs by Western blot analysis; format: cell-based; in short: as §2
Cyclin-dependent kinase 1 (Homo sapiens), sequence (P06493 whole entry, looked up): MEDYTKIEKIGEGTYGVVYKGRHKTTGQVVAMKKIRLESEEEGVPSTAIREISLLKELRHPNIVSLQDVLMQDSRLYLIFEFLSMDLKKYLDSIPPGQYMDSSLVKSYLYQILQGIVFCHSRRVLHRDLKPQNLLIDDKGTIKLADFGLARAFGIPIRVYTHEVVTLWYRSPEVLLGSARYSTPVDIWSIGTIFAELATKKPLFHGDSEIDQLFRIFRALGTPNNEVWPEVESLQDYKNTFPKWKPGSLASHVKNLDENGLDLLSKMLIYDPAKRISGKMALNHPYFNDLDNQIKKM

MNNG-HOS = experiment: Antitumor activity against human MNNG-HOS cells xenografted in Balb/c-nu mouse assessed as tumor growth inhibition at 50 mg/kg, ip measured after 3 days; format: functional, organism-based; parameters: dose 50 mg/kg; details: HOS-TE85
[16] = Selectivity ratio of IC50 for HUVEC to IC50 for mouse L1210 cells; format: ADME, cell-based; details: HUVEC and L1210 cells, read-out: Ratio IC50
HeLa [17] = experiment: Downregulation of Xiap protein expression in human HeLa cells at 10 to 100 nM after 24 to 48 hrs by Western blot analysis; format: functional, cell-based; in short: as §2
[18] = Cytotoxicity against mouse FM3A/0 cells assessed as growth inhibition after 48 hrs by coulter counting analysis; format: functional, cell-based; details: FM3A/0, 48 h
HUVEC = experiment: Cytotoxicity against HUVEC assessed as growth inhibition after 72 hrs by MTT assay; format: cell-based; details: Homo sapiens
In short: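 HUVECs were detached with EDTA/trypsin at confluence, and only passages 1–6 were used. Cells were exposed to varying compound concentrations, and viability was read by MTT after 72 h. IC50 is the concentration reducing cell growth by 50%, as the mean of three independent experiments.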

Jurkat [19] = experiment: Cell cycle arrest in human Jurkat cells assessed as accumulation at G2/M phase at 15 to 30 nM after 24 hrs by propidium iodide staining-based flow cytometric analysis relative to control; format: functional; in short: as §1
[20] = Cytotoxicity against human Molt4/C8 cells assessed as growth inhibition after 48 hrs by coulter counting analysis; format: functional, cell-based; details: MOLT-4, 48 h; in short: as §3
[21] = Selectivity ratio of IC50 for HUVEC to IC50 for human CEM/0 cells; format: ADME, cell-based; details: HUVEC and CEM/0 cells, read-out: Ratio IC50

In the case of COc1cc(C(=O)c2cc3cc(N)cc(OC)c3s2)cc(OC)c1OC, the Activity (Jurkat [1]) is reported as “Active”, the Activity (HeLa [2]) is reported as “Active” and the Activity (HeLa [3]) is reported as “Dose-dependent effect”. The Activity (HeLa [4]) was “Active”, the IC50 (HeLa [5]) was 0.008 µM and the Activity (HeLa [6]) was “inactive”. The Activity (HeLa [7]) was “Active”, the IC50 (L1210) was 0.005 µM and the Activity (Jurkat [8]) was “Dose-dependent effect”. The selectivity ratio [9] was 460, the Activity (HeLa [10]) was “Active” and the Activity (HeLa [11]) was “Active”. The Activity (HeLa [12]) was “Active”, the IC50 (PBL) was 20.6 µM and the Activity (Jurkat [13]) was “Active”. For the same compound, the Activity (HeLa [14]) was “tde”, the Activity (Mus musculus) was “Non-toxic” and the Activity [15] was “Active”. For the same compound, the TGI (MNNG-HOS) was “Active”, the selectivity ratio [16] was 460 and the Activity (HeLa [17]) was “Active”. It also gave an IC50 [18] of 0.012 µM, an IC50 (HUVEC) of 5.5 µM and an Activity (Jurkat [19]) of 40%. It also gave an IC50 [20] of 0.0026 µM and a selectivity ratio [21] of 460.
